From ChEMBL document CHEMBL3745665, “Discovery of benzamides as potent human β3 adrenergic receptor agonists” (Bioorg Med Chem Lett, 2016)

What was measured:
[1] = biological target: Beta-1 adrenergic receptor (Homo sapiens, UniProt P08588); experiment: Displacement of [125I]CYP from human beta-1 adrenergic receptor expressed in CHO cell membrane after 1 hr by scintillation counting method; type: cell membranes
[2] = biological target: Beta-2 adrenergic receptor (Homo sapiens, UniProt P07550); experiment: Displacement of [125I]CYP from human beta-2 adrenergic receptor expressed in CHO cell membrane after 1 hr by scintillation counting method; type: cell membranes
Beta-2 adrenergic receptor, sequence (P07550 whole entry): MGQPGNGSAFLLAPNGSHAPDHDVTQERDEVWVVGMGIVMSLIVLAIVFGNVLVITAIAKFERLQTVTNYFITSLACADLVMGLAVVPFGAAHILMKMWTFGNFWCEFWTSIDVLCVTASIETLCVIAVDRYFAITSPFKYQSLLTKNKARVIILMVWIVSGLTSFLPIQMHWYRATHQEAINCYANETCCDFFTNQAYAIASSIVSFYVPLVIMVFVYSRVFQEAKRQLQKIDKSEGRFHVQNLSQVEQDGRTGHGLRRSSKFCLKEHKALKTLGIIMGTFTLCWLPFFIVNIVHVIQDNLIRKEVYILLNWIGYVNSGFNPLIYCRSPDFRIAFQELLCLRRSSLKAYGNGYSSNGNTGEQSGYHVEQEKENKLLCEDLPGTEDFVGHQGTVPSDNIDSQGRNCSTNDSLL

[3] = biological target: Voltage-gated inwardly rectifying potassium channel KCNH2 (Homo sapiens, UniProt Q12809); experiment: Inhibition of human ERG by IKr binding assay
Voltage-gated inwardly rectifying potassium channel KCNH2, sequence (Q12809 whole entry): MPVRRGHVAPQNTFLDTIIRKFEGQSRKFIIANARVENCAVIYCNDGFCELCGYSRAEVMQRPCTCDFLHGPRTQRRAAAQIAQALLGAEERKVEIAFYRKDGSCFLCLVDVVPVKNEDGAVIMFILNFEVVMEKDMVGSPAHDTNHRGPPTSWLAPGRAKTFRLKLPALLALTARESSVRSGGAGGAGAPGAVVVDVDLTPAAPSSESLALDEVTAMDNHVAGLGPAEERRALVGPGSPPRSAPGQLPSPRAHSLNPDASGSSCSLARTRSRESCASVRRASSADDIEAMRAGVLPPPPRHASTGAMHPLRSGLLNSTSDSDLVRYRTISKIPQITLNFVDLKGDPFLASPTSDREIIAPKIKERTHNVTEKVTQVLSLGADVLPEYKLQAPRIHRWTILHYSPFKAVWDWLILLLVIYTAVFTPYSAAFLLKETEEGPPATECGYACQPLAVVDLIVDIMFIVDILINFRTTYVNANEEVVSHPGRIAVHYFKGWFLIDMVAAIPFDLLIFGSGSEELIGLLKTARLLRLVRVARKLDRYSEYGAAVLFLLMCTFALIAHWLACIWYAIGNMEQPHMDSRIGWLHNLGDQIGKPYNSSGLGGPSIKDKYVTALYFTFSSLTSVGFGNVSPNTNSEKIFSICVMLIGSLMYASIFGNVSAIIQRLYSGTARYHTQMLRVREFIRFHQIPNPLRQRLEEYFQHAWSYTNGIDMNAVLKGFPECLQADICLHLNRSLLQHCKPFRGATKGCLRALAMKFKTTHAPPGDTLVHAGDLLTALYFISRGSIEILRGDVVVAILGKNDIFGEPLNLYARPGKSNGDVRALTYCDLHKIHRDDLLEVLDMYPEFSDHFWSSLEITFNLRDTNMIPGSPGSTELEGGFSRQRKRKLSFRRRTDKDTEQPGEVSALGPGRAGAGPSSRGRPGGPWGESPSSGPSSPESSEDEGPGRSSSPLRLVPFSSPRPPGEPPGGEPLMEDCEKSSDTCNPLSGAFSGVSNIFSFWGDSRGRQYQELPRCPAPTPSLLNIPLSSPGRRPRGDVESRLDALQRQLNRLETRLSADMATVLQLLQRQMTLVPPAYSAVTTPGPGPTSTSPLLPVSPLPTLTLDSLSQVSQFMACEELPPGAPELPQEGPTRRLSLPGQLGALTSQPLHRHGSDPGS

[4] = biological target: T1, Beta-3 adrenergic receptor (Homo sapiens, UniProt P13945); experiment: Agonist activity at human beta-3 adrenergic receptor expressed in CHO cells assessed as increase in cAMP level after 30 mins by LANCE TR-FRET assay; type: functional, cell-based
Target sequence in this assay (P13945 whole entry): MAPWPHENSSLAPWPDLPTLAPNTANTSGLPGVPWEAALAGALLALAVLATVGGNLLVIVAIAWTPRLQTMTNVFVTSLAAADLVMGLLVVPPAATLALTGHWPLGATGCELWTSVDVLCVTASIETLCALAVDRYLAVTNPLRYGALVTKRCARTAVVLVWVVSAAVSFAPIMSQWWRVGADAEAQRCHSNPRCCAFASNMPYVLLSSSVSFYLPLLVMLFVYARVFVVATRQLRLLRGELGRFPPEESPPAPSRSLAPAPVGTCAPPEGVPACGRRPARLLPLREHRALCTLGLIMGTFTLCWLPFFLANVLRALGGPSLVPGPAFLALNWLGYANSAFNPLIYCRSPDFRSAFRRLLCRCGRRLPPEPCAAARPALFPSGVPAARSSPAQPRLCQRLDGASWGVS

[5] = biological target: T1, Beta-3 adrenergic receptor; experiment: Agonist activity at human beta-3 adrenergic receptor expressed in CHO cells assessed as increase in cAMP level after 30 mins by LANCE TR-FRET assay relative to R-(-)-isoproterenol; type: functional, cell-based
Summary of the method: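 Efficacy: the fitted maximal value of each test compound's concentration–response curve, expressed as a percent of the maximal response to R-(−)-isoproterenol.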
Target sequence in this assay (P13945 whole entry, looked up): as the sequence (P13945 whole entry) above

[6] = Plasma clearance in dog at 0.5 mg/kg, iv or 2 mg/kg, po; type: ADME, organism-based, Canis lupus familiaris
[7] = Volume of distribution in rat at 1 mg/kg, iv or 2 mg/kg, po; type: ADME, organism-based; conditions: in vivo
[8] = Oral bioavailability in dog at 2 mg/kg; type: ADME, organism-based, Canis lupus familiaris; conditions: in vivo
[9] = Half life in rat at 1 mg/kg, iv or 2 mg/kg, po; type: ADME, organism-based; conditions: in vivo
[10] = Plasma clearance in rat at 1 mg/kg, iv or 2 mg/kg, po; type: ADME, organism-based
[11] = system: Rhesus monkey; experiment: Dose normalized AUC in po dosed rhesus monkey; type: ADME, organism-based, Macaca mulatta; conditions: in vivo
[12] = Half life in dog at 0.5 mg/kg, iv or 2 mg/kg, po; type: ADME, organism-based, Canis lupus familiaris; conditions: in vivo
[13] = system: Rattus norvegicus; experiment: Dose normalized AUC in rat at 2 mg/kg, po; type: ADME, organism-based; conditions: in vivo
[14] = Plasma clearance in rhesus monkey; type: ADME, organism-based, Macaca mulatta
[15] = Oral bioavailability in rat at 2 mg/kg; type: ADME, organism-based; conditions: in vivo
[16] = Oral bioavailability rhesus monkey; type: ADME, organism-based, Macaca mulatta; conditions: in vivo
[17] = system: Canis familiaris; experiment: Dose normalized AUC in dog at 2 mg/kg, po; type: ADME, organism-based, Canis lupus familiaris; conditions: in vivo
[18] = Volume of distribution in rhesus monkey; type: ADME, organism-based, Macaca mulatta; conditions: in vivo
[19] = Half life in rhesus monkey; type: ADME, organism-based, Macaca mulatta; conditions: in vivo
[20] = Volume of distribution in dog at 0.5 mg/kg, iv or 2 mg/kg, po; type: ADME, organism-based, Canis lupus familiaris; conditions: in vivo
[21] = Stability in rat hepatocytes assessed as residual compound after 60 mins; type: ADME, cell-based, Hepatocyte; conditions: read-out: Stability
[22] = Stability in dog hepatocytes assessed as residual compound after 60 mins; type: ADME, cell-based, Canis lupus familiaris, Hepatocyte; conditions: read-out: Stability
[23] = Stability in human hepatocytes assessed as residual compound after 60 mins; type: ADME, cell-based, Hepatocyte; conditions: read-out: Stability
[24] = Stability in rat liver microsomes assessed as residual compound after 45 mins; type: ADME; conditions: read-out: Stability
[25] = Stability in dog liver microsomes assessed as residual compound after 45 mins; type: ADME, Canis lupus familiaris; conditions: read-out: Stability
[26] = Stability in human liver microsomes assessed as residual compound after 45 mins; type: ADME; conditions: read-out: Stability
[27] = Stability in rhesus monkey liver microsomes assessed as residual compound after 45 mins; type: ADME, Macaca mulatta; conditions: read-out: Stability

Beta-1 adrenergic receptor, sequence (P08588 whole entry): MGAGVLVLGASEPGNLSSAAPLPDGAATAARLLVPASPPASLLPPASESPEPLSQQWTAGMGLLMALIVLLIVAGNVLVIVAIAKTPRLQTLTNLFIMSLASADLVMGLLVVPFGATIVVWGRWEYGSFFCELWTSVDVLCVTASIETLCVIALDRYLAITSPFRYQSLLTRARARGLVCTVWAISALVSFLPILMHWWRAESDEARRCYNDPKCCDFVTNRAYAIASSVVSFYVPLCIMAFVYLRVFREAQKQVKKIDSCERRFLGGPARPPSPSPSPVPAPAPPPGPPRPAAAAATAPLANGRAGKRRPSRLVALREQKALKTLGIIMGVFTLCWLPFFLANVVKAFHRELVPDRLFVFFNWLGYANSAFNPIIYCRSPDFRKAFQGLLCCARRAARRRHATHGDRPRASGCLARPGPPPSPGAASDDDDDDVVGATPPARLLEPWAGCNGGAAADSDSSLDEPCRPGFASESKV

Row | Compound | IC50 [1] | IC50 [2] | IC50 [3] | EC50 [4] | %max [5] | Vd [7] | half-life [9] | clearance [10] | AUC/dose [13] | bioavailability [15] | further results
1 | CCS(=O)(=O)C1CCN(C(=O)c2ccc(C[C@@H]3CC[C@H]([C@H](O)c4ccccc4)N3)cc2)CC1 | > 20 µM | > 20 µM | > 60 µM | 0.0097 µM | 100% | – | – | – | – | – | –
2 | CCc1nnc([C@H]2[C@@H]3CN(C(=O)c4ccc(C[C@@H]5CC[C@H]([C@H](O)c6ccccc6)N5)cc4)C[C@@H]32)o1 | > 20 µM | > 20 µM | – | 0.0031 µM | 97% | 9.3 L/kg | 3 h | 56 mL/min/kg | 0.21 µM·h/mg/kg | 33% | clearance [6]: 36 mL/min/kg; bioavailability [8]: 44%; AUC/dose [11]: 0.06 µM·h; half-life [12]: 3.7 h; clearance [14]: 30 mL/min/kg; bioavailability [16]: 5%; AUC/dose [17]: 0.46 µM·h; Vd [18]: 5.2 L/kg; half-life [19]: 2.4 h; Vd [20]: 9.2 L/kg
3 | Nc1nc(CC(=O)Nc2ccc(C[C@@H]3CC[C@H]([C@H](O)c4ccccc4)N3)cc2)cs1 | – | – | – | – | 99% | – | – | – | – | – | –
4 | Nc1nc(CNC(=O)c2ccc(C[C@@H]3CC[C@H]([C@H](O)c4ccccc4)N3)cc2)cs1 | > 20 µM | 5.2 µM | > 30 µM | 0.024 µM | 84% | – | – | – | – | – | –
5 | CC1(C)CC2(CCN(C(=O)c3ccc(C[C@@H]4CC[C@H]([C@H](O)c5ccccc5)N4)cc3)CC2)C(=O)O1 | > 20 µM | 11 µM | 31 µM | 0.0019 µM | 85% | 9.5 L/kg | 2 h | 86 mL/min/kg | 0.16 µM·h/mg/kg | 38% | –
6 | O=C(Nc1ccc(C[C@@H]2CC[C@H]([C@H](O)c3cccnc3)N2)cc1)C1CCc2ccnn21 (some centres undefined) | – | – | – | 0.0037 µM | 84% | – | – | – | – | – | –
7 | O=C(c1ccc(C[C@@H]2CC[C@H]([C@H](O)c3ccccc3)N2)cc1)N1C[C@@H]2[C@H](C1)[C@H]2c1nnco1 | > 20 µM | > 20 µM | 55 µM | 0.0017 µM | 101% | 9 L/kg | 1.4 h | 62 mL/min/kg | 0.26 µM·h/mg/kg | 43% | remaining at 1 h [21]: ≥ 85%; remaining at 1 h [22]: ≥ 85%; remaining at 1 h [23]: ≥ 85%; remaining at 0.75 h [24]: 98%; remaining at 0.75 h [25]: 73%; remaining at 0.75 h [26]: 84%; remaining at 0.75 h [27]: 80%
8 | CCOC(=O)C1CCN(C(=O)c2ccc(C[C@@H]3CC[C@H]([C@H](O)c4ccccc4)N3)cc2)CC1 | > 20 µM | 10.9 µM | – | 0.063 µM | 95% | – | – | – | – | – | –
9 | CCOC(=O)[C@@H]1[C@@H]2CN(C(=O)c3ccc(C[C@@H]4CC[C@H]([C@H](O)c5ccccc5)N4)cc3)C[C@@H]21 | > 20 µM | > 20 µM | – | 0.075 µM | 97% | – | – | – | – | – | –
10 | CCOC(=O)[C@H]1[C@@H]2CN(C(=O)c3ccc(C[C@@H]4CC[C@H]([C@H](O)c5ccccc5)N4)cc3)C[C@@H]21 | > 20 µM | 13.4 µM | – | 0.00049 µM | 90% | – | – | – | – | – | –
11 | O=C(c1ccc(C[C@@H]2CC[C@H]([C@H](O)c3ccccc3)N2)cc1)N1CCC2(CCOC2=O)CC1 | > 20 µM | 5.6 µM | 46 µM | 0.0033 µM | 89% | 7.2 L/kg | 2.5 h | 56 mL/min/kg | 0.21 µM·h/mg/kg | 31% | clearance [6]: 31 mL/min/kg; bioavailability [8]: 17%; half-life [12]: 3.2 h; remaining at 0.75 h [24]: 56%; AUC/dose [17]: 0.23 µM·h; remaining at 0.75 h [25]: 78%; remaining at 0.75 h [26]: 53%; Vd [20]: 7.4 L/kg
12 | Cn1nnc([C@H]2[C@@H]3CN(C(=O)c4ccc(C[C@@H]5CC[C@H]([C@H](O)c6ccccc6)N5)cc4)C[C@@H]32)n1 | > 20 µM | > 20 µM | 17 µM | 0.0054 µM | 97% | 6.5 L/kg | 3.2 h | 29 mL/min/kg | 0.73 µM·h/mg/kg | 56% | clearance [6]: 19 mL/min/kg; bioavailability [8]: 51%; half-life [12]: 3.7 h; AUC/dose [17]: 0.99 µM·h; Vd [20]: 5.5 L/kg
